As a reminder, the inhibition is the drop in the measured response relative to a control, in per cent. The inhibition in vivo is the percentage by which the read-out fell short of the control. The term ED50 denotes the midpoint of the dose-response relation.

Active and inactive are the calls of the source. The rule behind the calls is not given here.

Data set [1] concerns the target T1, D(4) dopamine receptor (Homo sapiens) (UniProt P21917).
T1 sequence (whole entry): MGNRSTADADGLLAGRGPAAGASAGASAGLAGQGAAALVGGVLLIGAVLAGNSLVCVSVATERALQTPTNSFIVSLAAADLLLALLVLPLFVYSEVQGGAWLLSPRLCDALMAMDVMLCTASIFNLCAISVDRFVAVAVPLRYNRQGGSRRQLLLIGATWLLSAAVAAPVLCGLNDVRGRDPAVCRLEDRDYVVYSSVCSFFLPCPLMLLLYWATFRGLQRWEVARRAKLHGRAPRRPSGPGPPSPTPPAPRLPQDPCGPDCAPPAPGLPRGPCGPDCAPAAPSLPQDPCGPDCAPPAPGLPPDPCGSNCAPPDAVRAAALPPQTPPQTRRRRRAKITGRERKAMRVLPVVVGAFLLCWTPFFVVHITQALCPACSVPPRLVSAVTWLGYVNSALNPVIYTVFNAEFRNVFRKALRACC
Briefly: Agonist activity at human recombinant D4 receptor expressed in CHO cells assessed as intracellular cAMP release at 1 uM by HTRF method. The class given is functional, cell-based. Summed up: (§1)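 Functional assays run by a contract lab on CHO or HEK-293 cells stably expressing the human receptor. Read-out was intracellular cAMP, IP1 or Ca2+ release. A single test concentration of 1.0E-06 was used, in duplicate. Data are mean % of the control response.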
(In general: TR-FRET usually uses a lanthanide donor and a delayed reading to cut background.)

The target in data set [2] is T2, 5-hydroxytryptamine receptor 1A (Homo sapiens) (UniProt P08908).
T2 sequence (whole entry): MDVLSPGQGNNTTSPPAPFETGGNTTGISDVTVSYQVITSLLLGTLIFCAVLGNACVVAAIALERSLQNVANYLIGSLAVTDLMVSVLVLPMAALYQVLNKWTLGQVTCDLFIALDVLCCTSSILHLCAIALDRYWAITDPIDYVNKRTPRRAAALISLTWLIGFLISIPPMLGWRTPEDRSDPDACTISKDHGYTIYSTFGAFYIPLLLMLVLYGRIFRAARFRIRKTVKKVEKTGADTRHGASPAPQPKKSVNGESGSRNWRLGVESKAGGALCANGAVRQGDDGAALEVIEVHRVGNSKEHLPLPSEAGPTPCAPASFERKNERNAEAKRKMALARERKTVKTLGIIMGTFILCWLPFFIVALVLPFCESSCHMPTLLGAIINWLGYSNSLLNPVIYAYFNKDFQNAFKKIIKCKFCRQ
Description: Antagonist activity at human recombinant 5HT1A receptor expressed in HEK293 cells assessed as inhibition of 8-OH-DPAT-induced response at 1 uM. The class given is cell-based. Summed up:
as §1

In data set [3] the target is Histamine H1 receptor (Homo sapiens) (UniProt P35367). Description: Antagonist activity at human recombinant H1 receptor expressed in HEK-293 cells assessed as inhibition of histamine-induced intracellular Ca2+ release at 1 uM by fluorimetry. The class given is functional, cell-based. The following applies: HEK293. The method, boiled down:
as §1

The test system of data set [4] is Mus musculus. Description: In vivo agonist activity at D2 receptor in ip dosed Swiss albino mouse assessed as induction of climbing behaviour. The class given is functional, organism-based.
Data set [5] deals with Mus musculus. Briefly: Antianxiety-like activity in Swiss albino mouse assessed as number of punished crossings at 0.312 to 5 mg/kg, ip by four-plate test. The class given is functional, organism-based. Summed up:
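Four-plate test in male Swiss albino mice, 8-10 per dose, dosed i.p. in Tween 80 vehicle. After 15-s habituation, a 0.8 mA, 0.5 s foot shock was given at each plate crossing, with a 3 s shock-free interval. Punished crossings were counted over a 1-min session.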

Data set [6] relates to Mus musculus. Description: In vivo partial agonist activity at 5HT1A receptor in CD-1 mouse assessed as change in body temperature at 5 mg/kg, ip measured after 120 mins (reference value: -0.1 degC). The class given is functional, organism-based. The method, boiled down:
(§2)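 Male CD-1 mice, 7-9 per dose, compound suspended in 1% aqueous Tween 80 and given i.p. at 10 ml/kg. Rectal temperature was taken by thermometer 30, 60, 90 and 120 min after dosing. Change (Δt) is expressed against basal temperature measured at the start. Mean ± SEM, one-way ANOVA with Bonferroni test.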

The subject of data set [7] is Mus musculus. Briefly: In vivo partial agonist activity at 5HT1A receptor in CD-1 mouse assessed as change in body temperature at 5 mg/kg, ip measured after 60 mins (reference value: -0.1 degC). It is filed as functional, organism-based. Summed up:
as §2

Data set [8] relates to Mus musculus. Briefly: Anti-depressant like activity in Swiss albino mouse assessed as shortening of immobility time at 2.5 mg/kg, ip by forced swim test. The class given is functional. Summed up: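 Forced swim test in male Swiss albino mice, 7-9 per dose. Compound was given i.p. in 1% Tween 80 at 10 ml/kg, 60 min pretest. Mice swam for 6 min in a cylinder with 6 cm of water at 23-25 °C. Immobility was scored over the last 4 min. Analysis was one-way ANOVA with Bonferroni.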

For data set [9], the system named is Mus musculus. Description: In vivo partial agonist activity at 5HT1A receptor in CD-1 mouse assessed as change in body temperature at 5 mg/kg, ip measured after 90 mins (reference value: -0.1 degC). It is filed as functional, organism-based. Summed up: as §2
The test system of data set [10] is Mus musculus. Description: In vivo partial agonist activity at 5HT1A receptor in CD-1 mouse assessed as change in body temperature at 10 mg/kg, ip administered 15 mins after 5HT1A receptor antagonist WAY100635 injection measured after 30 mins (reference value: -0.1 degC). The class given is functional, organism-based. Summed up:
(§3)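 Male CD-1 mice, 7-9 per dose. WAY 100635 (0.3 mg/kg) was given 15 min before the compound i.p. Rectal temperature was recorded 30 and 60 min after the compound, as the change from basal temperature.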

Data set [11] has as its system Mus musculus. Briefly: In vivo antagonist activity at 5HT2A receptor in ip dosed Swiss albino mouse assessed as inhibition of (+/-)-DOI-induced head twitch response. It is filed as functional. Summed up:
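Male Swiss albino mice, 5-6 per dose, habituated 20 min in glass cages. Compound was given i.p. 60 min pretest. Head twitches were induced by (±)DOI 2.5 mg/kg and counted for 20 min. ID50 is the dose inhibiting twitches by 50%.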

Data set [12] relates to Mus musculus. Description: In vivo partial agonist activity at 5HT1A receptor in CD-1 mouse assessed as change in body temperature at 10 mg/kg, ip administered 15 mins after 5HT1A receptor antagonist WAY100635 injection measured after 60 mins (reference value: -0.1 degC). The class given is functional, organism-based. Summed up: as §3
For data set [13], the system named is Mus musculus. Briefly: In vivo partial agonist activity at 5HT1A receptor in CD-1 mouse assessed as change in body temperature at 10 mg/kg, ip measured after 90 mins (reference value: -0.1 degC). The class given is functional, organism-based. Summed up:
as §2

Data set [14] has as its system Mus musculus. Briefly: In vivo partial agonist activity at 5HT1A receptor in CD-1 mouse assessed as change in body temperature at 10 mg/kg, ip measured after 120 mins (reference value: -0.1 degC). It is filed as functional, organism-based. The method, boiled down:
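Male CD-1 mice, 7-9 per dose, dosed i.p. Rectal temperature was recorded at 30, 60, 90 and 120 min. Results are the change from basal temperature taken at the start of the experiment.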

Data set [15] has as its system Mus musculus. Briefly: Toxicity in ip dosed CD-1 mouse assessed as minimum dose required for induction of catalepsy by bar test. It is filed as organism-based. To be noted: in vivo. The method, boiled down: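 Male CD-1 mice, 10 per group, given compound i.p. (1% Tween 80 suspension). Forelimbs were placed on a horizontal rod 4 cm high at 30, 60 and 120 min. Catalepsy was scored up to 3 (≥60 s on bar). Minimum cataleptogenic dose is the lowest dose giving a mean score ≥1 at any of those times.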

Sequence of Histamine H1 receptor (Homo sapiens) (P35367 whole entry): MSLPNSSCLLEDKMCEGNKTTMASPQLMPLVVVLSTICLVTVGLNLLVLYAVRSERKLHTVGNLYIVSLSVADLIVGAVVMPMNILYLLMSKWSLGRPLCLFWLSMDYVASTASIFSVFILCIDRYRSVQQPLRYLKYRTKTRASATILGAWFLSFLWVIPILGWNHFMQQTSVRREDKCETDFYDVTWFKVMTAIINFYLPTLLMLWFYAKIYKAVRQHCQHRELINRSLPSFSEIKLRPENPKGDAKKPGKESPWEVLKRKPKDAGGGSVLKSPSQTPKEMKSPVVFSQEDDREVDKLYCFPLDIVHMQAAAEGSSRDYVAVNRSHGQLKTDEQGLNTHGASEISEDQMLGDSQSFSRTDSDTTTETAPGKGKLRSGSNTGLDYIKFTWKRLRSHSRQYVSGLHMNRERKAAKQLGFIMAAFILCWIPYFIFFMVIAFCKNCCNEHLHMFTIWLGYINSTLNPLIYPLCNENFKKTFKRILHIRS

`COc1ccccc1N1CCN(CCCCN2C(=O)NC3(CCc4ccccc43)C2=O)CC1` (stereo not drawn): the Activity in data set [1] came to 27%. Further, the inhibition in data set [2] is 102%; in data set [3] it was 58%.
Take `COc1ccccc1N1CCN(CCCCN2C(=O)NC3(CCCc4ccccc43)C2=O)CC1` (stereo not drawn): the result in the data set on Mus musculus [4] and with Mus musculus [5] was inactive. Further, the Activity in [1] was found to be 15%; in the data set on Mus musculus [15], 30 mg/kg. In addition, the deltaT was -0.6 °C in the data set on Mus musculus [6]; -0.7 °C with Mus musculus [7]; -0.7 °C in the data set on Mus musculus [9]; -1.1 °C with Mus musculus [10]; -1 °C in the data set with Mus musculus [12]; -1.3 °C in the data set on Mus musculus [13]. Moreover, in the data set with Mus musculus [14], the deltaT was -1.2 °C. For the same compound, the inhibition in vivo at 2.5 mg/kg in the data set on Mus musculus [8] amounted to 37%. Further, the 50% effective dose (ED50) in the data set with Mus musculus [11] was 19.6 mg/kg. Further, the inhibition was 101% in data set [2] and 63% in data set [3].

For the origin of these results see ChEMBL document CHEMBL3588770, “Novel spirohydantoin derivative as a potent multireceptor-active antipsychotic and antidepressant agent” (Bioorg Med Chem, 2015).
